A selection: hits, their analogues and other compounds. The true share with any hit is near 1.1%.
Thrombin inh – thrombin (human) inhibition | P00734 | alpha-thrombin, Boc-VPR-AMC fluorogenic substrate cleavage | inhibition, % at 5 µM | hit rate 0.26% among 220,000 | AID 1046;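 active means inhibition at or above 40%; inactive means inhibition below 40%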;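 further: 0% = enzyme with no compound and 100% = wells without enzyme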
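Material: human alpha-thrombin protein; Also added: Boc-VPR-AMC substrate, 15 µM final; Timing: enzyme reaction carried out at room temperature; Signal: fluorescence, ex 355 nm, em 460 nm; Measure: % inhibition of thrombin; Controls: enzyme without compound as high, wells lacking enzyme as low.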
TbHK1 inh – blocks Trypanosoma brucei hexokinase 1 activity; inhibition, % at 10 µM; hit rate 0.11% among 220,000; AID 1430; recombinant TbHK1, G6PDH-coupled NADH A340;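 active means inhibition of 50% or more in the single-dose primary screen; inactive means inhibition below 50%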
hK5 inh – blocks human kallikrein 5 protease activity; hit rate 0.59% among 210,000; recombinant hK5, fluorogenic AMC substrate cleavage; Q9Y337; inhibition, % at 5 µM;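 active means inhibition of 40% or more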;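 further: 0% = enzyme controls without compound and 100% = no-enzyme blanks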
Target sequence (Q9Y337 67-293 limits assumed): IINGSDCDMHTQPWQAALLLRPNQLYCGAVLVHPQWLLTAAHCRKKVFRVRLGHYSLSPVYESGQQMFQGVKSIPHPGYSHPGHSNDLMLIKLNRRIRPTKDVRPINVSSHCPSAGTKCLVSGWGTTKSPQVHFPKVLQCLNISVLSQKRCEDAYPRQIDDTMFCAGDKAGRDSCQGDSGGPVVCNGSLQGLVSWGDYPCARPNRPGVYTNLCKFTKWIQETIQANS
FXIIa inh 1536 – inhibitors of human coagulation factor XIIa; hit rate 0.3% among 220,000; purified FXIIa, Boc-QGR-AMC fluorogenic substrate, 2 h; inhibition, % at 5 µM; in the data active means inhibition above about 40%;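 further: 0% = enzyme with no compound and 100% = blank without enzyme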
FXIa inh – inhibitors of human coagulation factor XIa; purified FXIa, Boc-Glu-Ala-Arg-AMC fluorogenic substrate; inhibition, % at 5 µM; hit rate 0.14% among 220,000; P03951;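 active means inhibition of at least 40%; inactive means inhibition below 40%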;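 further: fluorescence of freed AMC excited at 355 nm; 0% = enzyme without compound and 100% = no enzyme blank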
* hit, by the source's call; · = no result shown.

SMILES	Thrombin inh	TbHK1 inh	hK5 inh	FXIIa inh 1536	FXIa inh
Cc1cc(/C(O)=C2\C(=O)C(=O)N(CCN(C)C)C2c2ccncc2)ccc1OCc1ccccc1 (centres undefined)	21.3	-15.4	71.5*	24.4	10.9
Cc1ccc2nc(NC(=O)C3CCCN(S(=O)(=O)c4cccc5nsnc45)C3)sc2c1 (centres undefined)	15.2	-6.5	31.0	45.2*	17.4
O=c1oc(-c2cccnc2)nc2ccccc12	81.8*	2.0	9.0	-3.0	3.1
CCOC(=O)c1sc(-c2ccc(Cl)cc2Cl)nc1O	-3.9	-12.6	0.6	5.7	1.6
O=C(CCCN1C(=O)CCC1=O)Nc1ccccc1F	4.9	17.5	2.5	12.8	2.8
O=C(CCCN1C(=O)CCC1=O)Nc1ccc(Br)cc1F	10.2	4.5	61.5*	16.0	-0.8
Cc1cc(C(=O)CSc2nncs2)c(C)n1-c1c(C)n(C)n(-c2ccccc2)c1=O	-4.4	19.9	-16.4	13.2	7.0
COC(=O)c1ccccc1NC(=O)CN(C)S(=O)(=O)c1ccc(OC)c(C)c1	2.4	6.1	118.7*	4.0	-4.0
COc1ccc(C2CC(c3c(-c4ccccc4)c4cc(Cl)ccc4[nH]c3=O)=NN2S(C)(=O)=O)cc1 (centres undefined)	-1.1	-15.1	-3.4	12.2	-4.1
COc1cccc(CSc2ccc(S(=O)(=O)N3CCOCC3)cc2C(=O)NCC2CCCO2)c1OC (centres undefined)	-4.2	-9.7	·	4.6	-2.1
CCOCC(=O)Nc1cc(Cl)ccc1C	1.7	4.6	-0.9	5.9	0.1
Cc1ccc2nc(SCC(=O)Nc3cccc(S(N)(=O)=O)c3)[nH]c2c1	0.9	-4.7	92.9*	9.0	2.0
O=C(Oc1cncc(Cl)c1)c1ccco1	20.5	-0.6	41.7*	60.9*	83.7*
O=C(Oc1ccc2c3c(c(=O)oc2c1)CCC3)c1ccco1	24.3	-19.5	-10.4	71.3*	32.8
CCOC(=O)N1CCN(C(=O)CSc2nnc(CNC(=O)c3c(F)cccc3Cl)o2)CC1	13.2	1.7	41.7*	22.4	-0.9
CC1CCc2[nH]nc(C(=O)O)c2C1 (centres undefined)	77.6*	2.1	31.9	5.4	15.3
CCOC(=O)c1c(C)[nH]c(C)c1C(=O)COC(=O)/C=C/c1cccc(C(F)(F)F)c1	-9.1	1.5	-11.3	10.9	6.0
CC(C)(C)OC(=O)N1CCC(CNC(=O)c2ccc(F)cc2)CC1	1.2	-8.4	0.2	11.9	0.0
COc1cccc(C(=O)OCCN2CCOCC2)c1	-3.0	4.7	35.5	32.1	50.7*
CCOC(=O)CSc1n[nH]c(NC(C)=O)n1	-0.1	-3.5	·	11.2	-3.1
Cc1ccc(C2=C/C(=C/c3cccnc3)C(=O)O2)c(C)c1	-6.3	-7.7	-12.2	3.0	2.1
CCc1nc(OCCN(C)C)c2oc3ccccc3c2n1	21.9	8.2	42.6*	21.0	21.3
O=C(NC(C(=O)N/N=C/c1ccccn1)c1n[nH]c(=O)c2ccccc12)c1ccccc1 (centres undefined)	-4.6	-2.7	-3.9	0.3	-5.7
O=C(O)c1ccc(NC2=C(Cl)C(=O)c3ccccc3C2=O)cc1	22.8	-5.9	80.9*	43.3*	13.5
CC(C)(CO)NC(=S)NCc1ccco1	-2.6	-1.5	100.3*	7.0	0.7
SMILES	Thrombin inh	TbHK1 inh	hK5 inh	FXIIa inh 1536	FXIa inh
CCC(=O)Nc1ccc(NC(=O)CSc2nnnn2CC)cc1C	27.0	-1.7	72.5*	13.8	11.1
OC1C2(Cc3ccccc3)CN3CCN(C2)CC1(Cc1ccccc1)C3 (centres undefined)	2.8	-0.6	110.3*	-4.3	-6.1
O=C(NC(Cc1c[nH]c2ccccc12)c1nnc2n1CCCCC2)c1ccc(Cl)cc1 (centres undefined)	14.0	-18.3	47.6*	23.4	-0.6
CC1(C)CC(=O)C(C=Nc2ccccc2Sc2ccccc2)=C(O)C1	8.3	-13.7	43.8*	1.7	0.6
Nn1c(SCC(=O)Nc2ccccc2F)nnc1-c1cccnc1	-3.9	-7.3	-9.6	5.8	-1.2
Cc1nn(-c2ccccc2)c(C)c1C(=O)OCC(=O)N1CC(=O)Nc2ccccc21	5.8	-5.8	-16.1	13.7	7.5
COc1cccc(CNc2ccc3c(c2)ncn3C(C)C)c1OC	30.0	-9.5	58.0*	36.7	6.6
CCc1cc2c(SCC(=O)N(C)C3CCS(=O)(=O)C3)ncnc2s1 (centres undefined)	18.9	0.0	36.9	22.6	51.0*
O=C(CSc1ncn[nH]1)c1cc2ccccc2o1	-5.1	-7.2	-3.1	4.2	5.0
C=Cc1ccc(CSc2cc(C)nc3nc(C)nn23)cc1	5.4	-8.5	5.8	14.5	3.9
CC1CCCC(C)N1C(=O)CN1C(=O)C(C)(C)Oc2ccc(C(=O)NC3CCCC3)cc21 (centres undefined)	-1.6	-3.9	-13.2	13.7	1.5
CCOc1ccc(NC(=O)CCN2CCN(S(=O)(=O)c3ccc(Cl)cc3)CC2)cc1	28.0	-5.6	55.3*	20.7	-2.8
O=S(N1CCCCC1)C12CC3CC(CC(C3)C1)C2 (centres undefined)	2.5	0.5	-1.8	4.2	-3.0
CCN(CC)C(=N)/C(C#N)=N/Nc1ccc(C)cc1	-7.2	-31.9	42.1*	1.8	-10.9
Cc1cccc(N=C2NC(=O)/C(=C\c3cccs3)S2)c1	-3.3	8.4	-4.0	7.4	6.2
CCOC(=O)N1CCN(C(=O)CSCC(=O)Nc2nc(-c3ccc(OC)cc3)cs2)CC1	-9.9	-3.0	-26.2	-0.8	-9.5
CCOC(=O)c1[nH]c(C)c(C(=O)OCC(=O)N2CC(=O)Nc3ccccc32)c1C	8.3	-3.1	41.6*	29.4	8.0
CCCCn1cnc2cc(C)c(C)cc21	-1.6	7.0	-15.9	-5.0	-4.9
O=C1CCC(C(=O)Nc2cccc3ccccc23)N1 (centres undefined)	104.0*	-0.8	61.8*	-2.2	5.9
S=C(NCC1CCCO1)Nc1cccc(Cl)c1 (centres undefined)	2.9	3.4	-3.2	4.0	-4.2
C1=C(c2ccccc2)CCN(c2nc3ccccc3n3cnnc23)C1	-6.0	-7.3	40.6*	3.7	-1.2
COc1ccc(-c2noc(CN3CCCC(OCc4ccccn4)C3)n2)cc1 (centres undefined)	-1.7	9.3	-1.8	3.3	1.2
Clc1ccc(CON/C=N/c2ncnc3sccc23)cc1	24.4	4.0	77.5*	13.1	8.1
NC(=O)N[C@@H](Cc1c[nH]c2ccccc12)C(=O)OCC(=O)N1CCCCC1	-18.6	7.8	30.1	39.2	37.9
N#Cc1ccc(-c2ccc(OCC(=O)NCCCN3CCCC3=O)cc2)cc1	-5.1	-10.1	-2.7	8.7	-4.4
Cc1nc(-c2cccc(NS(=O)(=O)c3ccc4ccccc4c3)c2)cs1	2.4	9.6	-15.8	17.0	11.8
Cc1cccc2[nH]c(SCC(=O)N3CCOCC3)nc12	0.6	0.0	-0.4	7.2	-3.4
Cn1c(=O)c2c(nc(SCC(=O)N(C3CCCCC3)C3CCCCC3)n2C)n(C)c1=O	·	7.0	·	·	·

Assay outcomes deposited in PubChem BioAssay by several laboratories.
